ChEMBL document CHEMBL3244097, “Fluorinated retinoic acids and their analogues. 1. Synthesis and Biological activity of (4-methoxy-2,3,6-trimethylphenyl)nonatetraenoic acid analogues” (J Med Chem, 1979)

How the values were obtained:
Mus musculus [1] = experiment: Antipapilloma activity against Hart Swiss albino mouse assessed as decrease in chemically-induced papillomas compound treated ip for 5 days/week for 2 weeks; format: functional
Summary of the method: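 At least four doses were used. ED50, the dose giving a 50% decrease in papilloma diameter, was read from a plot of percent decrease versus log dose, fitted by least squares, with a correlation coefficient reported.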

Mus musculus [2] = experiment: Toxicity in mouse assessed as hypervitaminosis dose compound treated ip daily monday through friday in first week and monday through thursday in second week measured after 1 day of last injection; format: organism-based; conditions: in vivo, 24 h
Summary of the method: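 Normal mice received retinoid suspended in water containing 0.1% carboxymethylcellulose and 0.01% Triton X-100, given intraperitoneally daily Monday–Friday in week 1 and Monday–Thursday in week 2. Hypervitaminosis, taken as the measure of toxicity, was scored 1 day after the last injection.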

Mus musculus [3] = experiment: Antipapilloma activity against Hart Swiss albino mouse assessed as decrease in chemically-induced papillomas at 80 mg/kg, ip for 5 days/week for 2 weeks; format: functional; parameters: scale not given: the % may be the effect or the level left; conditions: route intraperitoneal
Mus musculus [4] = experiment: Antipapilloma activity against Hart Swiss albino mouse assessed as decrease in chemically-induced papillomas at 10 mg/kg, ip for 5 days/week for 2 weeks; format: functional; parameters: scale not given: the % may be the effect or the level left; conditions: route intraperitoneal
Mus musculus [5] = experiment: Antipapilloma activity against Hart Swiss albino mouse assessed as decrease in chemically-induced papillomas at 600 mg/kg, ip once weekly for 2 weeks; parameters: scale not given: the % may be the effect or the level left; conditions: route intraperitoneal
Mus musculus [6] = experiment: Antipapilloma activity against Hart Swiss albino mouse assessed as decrease in chemically-induced papillomas at 1000 mg/kg, ip once weekly for 2 weeks; parameters: scale not given: the % may be the effect or the level left; conditions: route intraperitoneal
Mus musculus [7] = experiment: Antipapilloma activity against Hart Swiss albino mouse assessed as decrease in chemically-induced papillomas at 40 mg/kg, ip for 5 days/week for 2 weeks; format: functional; parameters: scale not given: the % may be the effect or the level left; conditions: route intraperitoneal
Mus musculus [8] = experiment: Antipapilloma activity against Hart Swiss albino mouse assessed as decrease in chemically-induced papillomas at 20 mg/kg, ip for 5 days/week for 2 weeks; format: functional; parameters: scale not given: the % may be the effect or the level left; conditions: route intraperitoneal
Mus musculus [9] = experiment: Antipapilloma activity against Hart Swiss albino mouse assessed as decrease in chemically-induced papillomas at 5 mg/kg, ip for 5 days/week for 2 weeks; format: functional; parameters: scale not given: the % may be the effect or the level left; conditions: route intraperitoneal
Mus musculus [10] = experiment: Antipapilloma activity against Hart Swiss albino mouse assessed as decrease in chemically-induced papillomas at 1.25 mg/kg, ip for 5 days/week for 2 weeks; format: functional; parameters: scale not given: the % may be the effect or the level left; conditions: route intraperitoneal
Mus musculus [11] = experiment: Antipapilloma activity against Hart Swiss albino mouse assessed as decrease in chemically-induced papillomas at 2.5 mg/kg, ip for 5 days/week for 2 weeks; format: functional; parameters: scale not given: the % may be the effect or the level left; conditions: route intraperitoneal

Structure (SMILES)	ED50 (Mus musculus [1])	Activity (Mus musculus [2])	Activity (Mus musculus [3])	Activity (Mus musculus [4])	Activity (Mus musculus [5])	Activity (Mus musculus [6])	Activity (Mus musculus [7])	Activity (Mus musculus [8])	Activity (Mus musculus [9])	Activity (Mus musculus [10])	Activity (Mus musculus [11])
CCOC(=O)\C=C(/C=C/C=C(C)/C=C/c1c(C)cc(OC)c(C)c1C)C(F)(F)F	> 80 mg/kg/day	> 200 mg/kg/day	-2%								
COC(=O)/C=C(C)/C=C/C(F)=C(C)/C=C/C1=C(C)CCCC1(C)C	< 80 mg/kg/day	200 mg/kg/day	60%								
CCOC(=O)/C(F)=C(C)/C(F)=C/C=C(C)/C=C/c1c(C)cc(OC)c(C)c1C	> 80 mg/kg/day	> 200 mg/kg/day	17%								
CCOC(=O)/C(F)=C(C)/C=C/C=C(C)/C=C/c1c(C)cc(OC)c(C)c1C	> 10 mg/kg/day	12.5 mg/kg/day		37%							
COC(=O)/C=C(C)/C=C/C=C(\C=C\c1c(C)cc(OC)c(C)c1C)C(F)(F)F	> 80 mg/kg/day	> 200 mg/kg/day	25%								
CCOC(=O)/C=C(C)/C=C/C=C(C)/C=C/C1=C(C)CCCC1(C)C	48 mg/kg/day	50 mg/kg/day	47%		76%	85%	36%				
COC(=O)/C=C(C)/C=C/C(F)=C(C)\C=C\c1c(C)cc(OC)c(C)c1C	> 80 mg/kg/day	200 mg/kg/day	17%								
CCOC(=O)/C(F)=C(C)/C=C/C(F)=C(C)/C=C/c1c(C)cc(OC)c(C)c1C	> 80 mg/kg/day	> 200 mg/kg/day	35%								
CCOC(=O)/C=C(C)/C(F)=C/C=C(C)/C=C/C1=C(C)CCCC1(C)C	24.3 mg/kg/day	100 mg/kg/day	83%	33%			67%	33%			
CCOC(=O)/C=C(C)/C=C/C=C(C)/C=C(/F)c1c(C)cc(OC)c(C)c1C	> 40 mg/kg/day						26%				
CCOC(=O)/C(F)=C(C)/C=C/C=C(C)/C=C/C1=C(C)CCCC1(C)C	> 20 mg/kg/day	100 mg/kg/day						40%			
CCOC(=O)/C=C(C)/C=C/C=C(C)/C=C(\F)c1c(C)cc(OC)c(C)c1C	> 40 mg/kg/day						40%				
COc1cc(C)c(/C=C/C(C)=C/C=C/C(C)=C/C(=O)O)c(C)c1C [ACITRETIN]	12.5 mg/kg/day	100 mg/kg/day		43%			90%	66%	18%		
CCOC(=O)/C=C(C)/C=C/C=C(C)/C=C/c1c(C)cc(OC)c(C)c1C [ETRETINATE]	80 mg/kg/day	100 mg/kg/day	47%	9%			33%	29%			
CCNC(=O)/C=C(C)/C(F)=C/C=C(C)/C=C/c1c(C)cc(OC)c(C)c1C	< 10 mg/kg/day	50 mg/kg/day		73%				67%			
CCNC(=O)/C=C(C)/C=C/C=C(C)/C=C/c1c(C)cc(OC)c(C)c1C [MOTRETINIDE]	19.2 mg/kg/day	50 mg/kg/day		23%			73.8%	54%	11%		
COC(=O)/C=C(C)/C=C/C=C(C)/C(F)=C/c1c(C)cc(OC)c(C)c1C	> 80 mg/kg/day	> 200 mg/kg/day	3%								
CCNC(=O)/C=C(C)/C=C/C(F)=C(C)/C=C/c1c(C)cc(OC)c(C)c1C	80 mg/kg/day	200 mg/kg/day	53%								
CCOC(=O)/C=C(C)/C(F)=C/C=C(C)/C=C/c1c(C)cc(OC)c(C)c1C	4 mg/kg/day	50 mg/kg/day	82%	76%			69%	62%	43%		
COc1cc(C)c(/C=C/C(C)=C/C=C(F)/C(C)=C/C(=O)O)c(C)c1C	2.7 mg/kg/day	25 mg/kg/day		80%					63%	34%	48%
CCOC(=O)/C=C(C)/C(F)=C/C(F)=C(C)/C=C/c1c(C)cc(OC)c(C)c1C	> 80 mg/kg/day	> 200 mg/kg/day	33%								
CCOC(=O)/C=C(C)/C(F)=C\C=C(C)\C=C\c1c(C)cc(OC)c(C)c1C	80 mg/kg/day	200 mg/kg/day	56%								
COC(=O)/C=C(C)/C=C/C(F)=C(C)/C=C/c1c(C)cc(OC)c(C)c1C	13.8 mg/kg/day	50 mg/kg/day		35%			79%	60%	28%		
COC(=O)/C=C(C)/C=C(F)/C=C(C)/C=C/c1c(C)cc(OC)c(C)c1C (mixture of isomers)	> 80 mg/kg/day	> 200 mg/kg/day	25%								
COc1cc(C)c(/C=C/C(C)=C(F)/C=C/C(C)=C/C(=O)O)c(C)c1C	7.1 mg/kg/day	50 mg/kg/day		54%				87%	30%		28%
